# In ChEMBL document CHEMBL3393025, “Discovery of dual leucine zipper kinase (DLK, MAP3K12) inhibitors with activity in neurodegeneration models” (J Med Chem, 2015):
# pIC50: −log10 of the molar value. The source made the active and inactive calls. No cut-off for these calls is given here.
# Tests used:
# [1] = Oral bioavailability in cynomolgus monkey at 5 mg/kg; format: ADME, organism-based, Macaca fascicularis; details: in vivo
# Procedure, shortened: (§1)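 Single-compound PK. Intravenous dose 1 mg/kg given as a 60% PEG solution. Oral dose 5 mg/kg given as an aqueous suspension in 1% methylcellulose. Plasma clearance, steady-state volume of distribution, half-life and oral bioavailability were determined from these doses.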
# Mus musculus = experiment: Neuroprotective activity against C57Bl/6 mouse Parkinson's disease model assessed as reduction of MPTP-induced increase in phosphorylated c-Jun level in substantia nigra at 37.5 to 75 mg/kg, po administered 30 mins prior to MPTP challenge followed by 2nd dosing after 12 and 24 hrs measured 1 hr post last dose by ELISA relative to vehicle-treated control; format: functional, organism-based
# [2] = molecular target: Mitogen-activated protein kinase kinase kinase 10 (Homo sapiens, UniProt Q02779); experiment: Inhibition of MLK2 (unknown origin)
# [3] = Half life in cynomolgus monkey at 1 mg/kg, iv and 5 mg/kg, po; format: ADME, organism-based, Macaca fascicularis; details: in vivo; procedure, shortened: as §1
# [4] = Half life in dog at 1 mg/kg, iv and 5 mg/kg, po; format: ADME, organism-based, Canis lupus familiaris; details: in vivo; procedure, shortened: as §1
# MDR1 = experiment: Apparent permeability from apical to basolateral side in MDCK cells expressing human MDR1 at 5 uM after 60 to 180 mins by LC-MS/MS analysis; format: ADME, cell-based, Canis lupus familiaris; details: dog
# [5] = Plasma clearance in cynomolgus monkey at 1 mg/kg, iv and 5 mg/kg, po; format: ADME, organism-based, Macaca fascicularis; procedure, shortened: as §1
# [6] = Oral bioavailability in dog at 5 mg/kg; format: ADME, organism-based, Canis lupus familiaris; details: in vivo; procedure, shortened: as §1
# [7] = Volume of distribution at steady state in cynomolgus monkey at 1 mg/kg, iv and 5 mg/kg, po; format: ADME, organism-based, Macaca fascicularis; details: in vivo, read-out: Vdss; procedure, shortened: as §1
# [8] = molecular target: Serine/threonine-protein kinase 16 (Homo sapiens) (UniProt O75716); experiment: Inhibition of STK16 (unknown origin) at 0.1 uM
# Procedure, shortened: (§2)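 Kinase selectivity panel of 298 kinases, test compound at 0.1 μM, percent inhibition reported.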
# [9] = Plasma clearance in mouse at 1 mg/kg, iv and 5 mg/kg, po; format: ADME, organism-based; procedure, shortened: as §1
# [10] = Volume of distribution at steady state in dog at 1 mg/kg, iv and 5 mg/kg, po; format: ADME, organism-based, Canis lupus familiaris; details: in vivo, read-out: Vdss; procedure, shortened: as §1
# [11] = molecular target: Proto-oncogene tyrosine-protein kinase Src (Homo sapiens) (UniProt P12931); experiment: Inhibition of Src_N1 (unknown origin) at 0.1 uM; procedure, shortened: as §2
# [12] = molecular target: Mitogen-activated protein kinase 9 (Homo sapiens, UniProt P45984); experiment: Inhibition of JNK2 (unknown origin)
# [13] = molecular target: T1, Ephrin type-A receptor 1 (Homo sapiens) (UniProt P21709); experiment: Inhibition of EphA1 (unknown origin) at 0.1 uM; procedure, shortened: as §2
# T1 sequence (whole entry): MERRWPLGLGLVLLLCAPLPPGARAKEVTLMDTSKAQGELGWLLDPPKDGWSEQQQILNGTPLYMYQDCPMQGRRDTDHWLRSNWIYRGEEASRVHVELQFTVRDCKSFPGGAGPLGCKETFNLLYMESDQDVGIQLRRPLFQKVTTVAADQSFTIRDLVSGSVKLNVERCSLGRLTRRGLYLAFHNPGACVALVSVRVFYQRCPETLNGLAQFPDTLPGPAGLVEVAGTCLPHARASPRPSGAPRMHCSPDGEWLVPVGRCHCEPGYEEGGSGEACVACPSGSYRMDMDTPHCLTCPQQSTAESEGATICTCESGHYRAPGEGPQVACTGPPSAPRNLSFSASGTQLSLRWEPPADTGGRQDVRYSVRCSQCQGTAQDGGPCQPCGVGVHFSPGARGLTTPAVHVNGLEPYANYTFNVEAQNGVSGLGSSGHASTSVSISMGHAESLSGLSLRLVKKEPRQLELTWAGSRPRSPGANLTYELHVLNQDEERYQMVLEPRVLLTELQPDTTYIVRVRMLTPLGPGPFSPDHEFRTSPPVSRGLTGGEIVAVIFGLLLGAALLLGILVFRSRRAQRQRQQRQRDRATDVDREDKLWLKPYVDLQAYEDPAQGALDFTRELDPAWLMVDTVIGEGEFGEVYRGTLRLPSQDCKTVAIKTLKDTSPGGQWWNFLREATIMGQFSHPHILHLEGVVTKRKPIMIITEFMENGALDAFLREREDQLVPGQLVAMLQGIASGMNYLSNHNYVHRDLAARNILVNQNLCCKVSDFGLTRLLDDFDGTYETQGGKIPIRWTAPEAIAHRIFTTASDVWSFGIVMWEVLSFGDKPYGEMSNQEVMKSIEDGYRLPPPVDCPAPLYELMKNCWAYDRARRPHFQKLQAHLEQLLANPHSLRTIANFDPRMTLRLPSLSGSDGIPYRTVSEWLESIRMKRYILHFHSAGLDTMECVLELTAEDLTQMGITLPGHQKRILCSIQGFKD
# [14] = molecular target: Mitogen-activated protein kinase kinase kinase 11 (Homo sapiens, UniProt Q16584); experiment: Inhibition of MLK3 (unknown origin)
# [15] = molecular target: Mitogen-activated protein kinase 8 (Homo sapiens, UniProt P45983); experiment: Inhibition of JNK1 (unknown origin)
# Mitogen-activated protein kinase 8, sequence (P45983 whole entry): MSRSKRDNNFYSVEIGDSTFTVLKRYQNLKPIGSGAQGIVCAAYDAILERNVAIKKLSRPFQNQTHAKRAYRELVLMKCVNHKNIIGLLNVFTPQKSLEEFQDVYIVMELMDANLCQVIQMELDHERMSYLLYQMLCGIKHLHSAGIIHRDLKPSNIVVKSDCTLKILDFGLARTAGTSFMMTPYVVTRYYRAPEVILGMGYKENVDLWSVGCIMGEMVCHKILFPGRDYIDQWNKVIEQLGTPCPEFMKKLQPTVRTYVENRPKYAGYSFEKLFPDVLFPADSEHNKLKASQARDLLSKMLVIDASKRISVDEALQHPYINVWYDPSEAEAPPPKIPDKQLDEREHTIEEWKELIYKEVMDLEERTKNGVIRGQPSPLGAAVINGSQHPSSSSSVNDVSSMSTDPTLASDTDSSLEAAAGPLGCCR
# Mitogen-activated protein kinase 9, sequence (P45984 whole entry): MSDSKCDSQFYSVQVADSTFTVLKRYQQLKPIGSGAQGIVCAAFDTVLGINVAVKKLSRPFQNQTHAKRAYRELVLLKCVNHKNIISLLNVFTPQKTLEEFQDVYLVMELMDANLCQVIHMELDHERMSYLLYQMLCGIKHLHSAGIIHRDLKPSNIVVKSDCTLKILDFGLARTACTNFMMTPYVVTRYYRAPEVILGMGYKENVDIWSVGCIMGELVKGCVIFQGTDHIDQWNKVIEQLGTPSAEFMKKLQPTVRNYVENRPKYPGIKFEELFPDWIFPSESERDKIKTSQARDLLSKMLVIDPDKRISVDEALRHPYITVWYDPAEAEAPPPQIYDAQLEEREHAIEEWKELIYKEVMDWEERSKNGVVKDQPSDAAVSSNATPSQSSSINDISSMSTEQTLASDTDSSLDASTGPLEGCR
# Mitogen-activated protein kinase kinase kinase 11, sequence (Q16584 whole entry): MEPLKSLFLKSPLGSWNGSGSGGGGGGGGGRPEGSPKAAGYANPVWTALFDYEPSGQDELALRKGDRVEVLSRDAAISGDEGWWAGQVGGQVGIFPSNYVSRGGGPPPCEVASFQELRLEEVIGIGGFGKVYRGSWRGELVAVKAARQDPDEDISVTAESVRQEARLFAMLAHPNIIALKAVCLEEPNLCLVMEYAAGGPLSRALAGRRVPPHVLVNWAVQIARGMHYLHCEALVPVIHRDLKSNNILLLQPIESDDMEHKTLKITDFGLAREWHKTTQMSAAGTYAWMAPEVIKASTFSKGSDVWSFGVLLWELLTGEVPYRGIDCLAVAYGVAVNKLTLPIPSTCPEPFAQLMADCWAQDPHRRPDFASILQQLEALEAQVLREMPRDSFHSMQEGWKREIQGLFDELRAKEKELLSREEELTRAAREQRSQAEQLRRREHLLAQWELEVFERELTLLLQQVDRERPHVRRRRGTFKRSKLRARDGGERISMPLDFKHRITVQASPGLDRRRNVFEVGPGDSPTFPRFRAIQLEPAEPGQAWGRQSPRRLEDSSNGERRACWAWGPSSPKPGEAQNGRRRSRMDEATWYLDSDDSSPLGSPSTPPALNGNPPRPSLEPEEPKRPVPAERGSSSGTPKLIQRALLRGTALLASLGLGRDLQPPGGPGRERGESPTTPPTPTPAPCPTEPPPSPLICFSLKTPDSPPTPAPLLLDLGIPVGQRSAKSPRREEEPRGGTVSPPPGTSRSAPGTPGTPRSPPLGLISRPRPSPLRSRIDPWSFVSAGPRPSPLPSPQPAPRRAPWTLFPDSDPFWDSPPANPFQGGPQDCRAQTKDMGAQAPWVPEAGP
# Serine/threonine-protein kinase 16 (Homo sapiens), sequence (O75716 whole entry): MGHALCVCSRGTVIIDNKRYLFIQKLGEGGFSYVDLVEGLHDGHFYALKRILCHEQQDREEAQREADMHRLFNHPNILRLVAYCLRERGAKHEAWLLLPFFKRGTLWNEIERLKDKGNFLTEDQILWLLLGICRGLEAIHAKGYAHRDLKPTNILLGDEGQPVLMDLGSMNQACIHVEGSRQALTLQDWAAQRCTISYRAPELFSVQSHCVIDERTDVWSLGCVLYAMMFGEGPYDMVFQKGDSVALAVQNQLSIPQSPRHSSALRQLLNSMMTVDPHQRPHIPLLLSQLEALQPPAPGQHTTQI
# Mitogen-activated protein kinase kinase kinase 10, sequence (Q02779 whole entry): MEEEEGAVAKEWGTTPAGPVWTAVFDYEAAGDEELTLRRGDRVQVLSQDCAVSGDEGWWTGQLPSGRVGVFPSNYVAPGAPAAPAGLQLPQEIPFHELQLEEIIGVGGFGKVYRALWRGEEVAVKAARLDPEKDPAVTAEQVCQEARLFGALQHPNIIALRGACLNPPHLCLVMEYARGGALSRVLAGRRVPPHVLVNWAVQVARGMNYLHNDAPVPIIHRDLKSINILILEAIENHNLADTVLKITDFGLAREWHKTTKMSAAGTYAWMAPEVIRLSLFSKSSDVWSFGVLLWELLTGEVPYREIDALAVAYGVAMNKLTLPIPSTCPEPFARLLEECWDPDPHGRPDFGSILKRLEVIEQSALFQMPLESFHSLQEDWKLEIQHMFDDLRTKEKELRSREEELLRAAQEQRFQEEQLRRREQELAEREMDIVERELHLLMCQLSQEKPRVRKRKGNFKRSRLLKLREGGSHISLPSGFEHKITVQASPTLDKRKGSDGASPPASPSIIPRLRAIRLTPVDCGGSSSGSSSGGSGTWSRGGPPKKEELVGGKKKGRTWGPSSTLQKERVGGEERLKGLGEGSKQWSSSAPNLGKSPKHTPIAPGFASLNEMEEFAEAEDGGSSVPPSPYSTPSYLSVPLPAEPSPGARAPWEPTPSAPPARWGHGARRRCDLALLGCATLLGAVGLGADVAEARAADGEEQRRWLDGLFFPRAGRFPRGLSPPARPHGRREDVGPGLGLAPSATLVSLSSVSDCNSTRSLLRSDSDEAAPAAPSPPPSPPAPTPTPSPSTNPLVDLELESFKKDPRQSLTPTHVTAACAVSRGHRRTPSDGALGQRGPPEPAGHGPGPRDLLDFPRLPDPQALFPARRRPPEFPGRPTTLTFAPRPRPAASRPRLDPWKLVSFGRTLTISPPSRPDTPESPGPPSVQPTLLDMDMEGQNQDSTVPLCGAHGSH
# Proto-oncogene tyrosine-protein kinase Src (Homo sapiens), sequence (P12931 2-536 limits assumed): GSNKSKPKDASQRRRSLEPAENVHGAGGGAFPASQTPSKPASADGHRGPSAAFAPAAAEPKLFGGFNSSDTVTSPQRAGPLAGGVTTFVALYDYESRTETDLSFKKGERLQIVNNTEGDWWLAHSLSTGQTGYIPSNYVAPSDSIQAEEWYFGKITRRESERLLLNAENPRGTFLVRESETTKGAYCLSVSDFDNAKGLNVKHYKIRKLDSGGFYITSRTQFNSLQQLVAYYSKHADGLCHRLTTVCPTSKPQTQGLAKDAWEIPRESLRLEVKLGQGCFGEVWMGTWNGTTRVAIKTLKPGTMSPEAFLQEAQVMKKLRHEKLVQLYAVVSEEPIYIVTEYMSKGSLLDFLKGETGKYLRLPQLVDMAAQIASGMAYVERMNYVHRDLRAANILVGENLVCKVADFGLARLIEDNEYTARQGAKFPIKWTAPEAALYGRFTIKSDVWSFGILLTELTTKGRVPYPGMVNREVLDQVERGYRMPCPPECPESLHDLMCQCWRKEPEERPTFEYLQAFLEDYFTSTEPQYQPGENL
structure (smiles),measurement,setting,value
N#Cc1ccnc(Nc2cc(C3CCN(C4COC4)CC3)cc(N3CCC(F)(F)C3)n2)c1,bioavailability,[1],19%
same,Activity,Mus musculus,Active
same,pIC50,[2],6.12
same,half-life,[3],2.4 h
same,half-life,[4],4 h
same,Papp A→B at 5 µM,MDR1,6 ×10⁻⁶ cm/s
same,clearance,[5],16 mL/min/kg
same,bioavailability,[6],32%
same,Vd,[7],3.1 L/kg
same,inhibition,[8],> 80%
same,clearance,[9],56 mL/min/kg
same,Vd,[10],6.5 L/kg
same,inhibition,[11],> 80%
same,pIC50,[12],6.29
same,inhibition,[13],> 80%
same,pIC50,[14],6.22
same,pIC50,[15],6.89
